# From PubChem BioAssay AID720543 (The Scripps Research Institute Molecular Screening Center, 2013)
# Where “and” joins values, the source holds several entries; their conditions need not be identical. Equal entries are not always repeated. The whole screen tested about 370,000 compounds, of which about 2,000 (0.54%) were called active.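 The calls were made as follows: active = inhibition exceeding the mean over every tested compound plus 3 SD (cut at about 30% in these data); inactive = the rest.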 The entries come from a sample that favours actives as a whole. Where a structure was tested more than once in an assay, its records may differ in their call.
# Biological target: (Lyso)-N-acylphosphatidylethanolamine lipase (Mus musculus) (UniProt Q8VD66)
# Assay: ABHD4 inhibitors, primary screen, biochemical, fluorescence polarization, mouse (AID 720543);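 also: 0% = plate median of compound wells and 100% = S159A mutant with DMSO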
# Conditions: purified mABHD4, FP-Rh probe fluorescence polarization; at 8.92 µM; stronger effect = higher value
# Summary of the method: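 Material: mouse ABHD4 enzyme, wild type; Benchmarks: S159A mutant high control, sample median low control; Buffer or medium: HEPES pH 7.0, NaCl, Pluronic buffer; Signal: fluorescence polarization; Read-out: percent inhibition of probe binding, normalized to plate controls; Timing: pre-incubation 45 min, probe exposure 60 min, at 25 °C; Dosing: 8.92 µM, single dose.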
# Sequence of (Lyso)-N-acylphosphatidylethanolamine lipase (Mus musculus) (Q8VD66 whole entry, looked up): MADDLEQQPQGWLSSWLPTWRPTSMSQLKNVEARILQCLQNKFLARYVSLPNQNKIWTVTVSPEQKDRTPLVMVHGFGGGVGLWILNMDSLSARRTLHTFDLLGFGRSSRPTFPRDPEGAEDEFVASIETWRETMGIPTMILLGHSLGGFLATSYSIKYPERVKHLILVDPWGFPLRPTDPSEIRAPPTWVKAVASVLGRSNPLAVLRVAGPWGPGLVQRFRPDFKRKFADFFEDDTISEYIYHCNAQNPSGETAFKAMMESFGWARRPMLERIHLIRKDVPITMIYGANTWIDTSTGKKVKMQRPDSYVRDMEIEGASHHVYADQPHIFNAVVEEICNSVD
row,Compound,inhibition
1,O=C(OCC#CCSc1nnc(-c2ccco2)o1)c1ccc(F)cc1,-9.72% (inactive)
2,COC(CNC(=O)[C@H](Cc1ccccc1)NC1(C(=O)NC2CCCCC2)CCCCC1)OC,3.57% (inactive)
3,COc1cc(/C=C/C(=O)O)cc(S(=O)(=O)Nc2ccccc2C(=O)NCCc2ccccc2)c1OC,6.19% (inactive)
4,COc1ccccc1C1=Nc2cccc3cccc(c23)N1,56.6% (active)
5,Cc1cccc(C2C3=C(CCCC3=O)N=C3c4ccccc4C(=O)C32)c1 (centres undefined),25.7% (inactive)
6,CC1CN(C2CCCCC2)c2nc3c(c(=O)n(C)c(=O)n3C)n2C1 (centres undefined),-5.35% (inactive)
7,CC(C)CNC(=O)OCc1cn(Cc2ccc(F)cc2)nn1,-1.25% (inactive)
8,COC(=O)c1oc2ccc(Br)cc2c1NC(C)=O,40.3% (active)
9,Cc1cccc(-n2cnc(C(=O)Nc3cccnc3)c2)n1,-2.09% (inactive)
10,Cc1cccc(NC(=O)C[C@H]2CC[C@H]3[C@@H](COc4ccc(NC(=O)Nc5ccccc5)cc4C(=O)N3C)O2)c1,7.9% (inactive)
11,CCOC(=O)[C@]12CCCC3=C1N(CCC3)C(=O)[C@@H](CC(=O)NCC13CC4CC(CC(C4)C1)C3)C2,3.95% (inactive)
12,COc1ccnc(C(=O)N2CCC(Oc3cccnc3)CC2)c1,3.41% (inactive)
13,Cc1ccccc1CS(=O)(=O)Cc1ccc(C(=O)Nc2ccc(Cl)cc2)o1,1.54% (inactive)
14,CCn1c(=O)n2n(c1=O)[C@@]1(C=C3CCCC[C@H]32)N=C(NC(=O)c2ccccc2)N(Cc2ccccc2)[C@H]1Cc1ccccc1,5.91% (inactive)
15,CCc1ccc(-c2nn(-c3ccccc3)cc2CSC(=N)N)cc1,52.2% (active)
16,NC(=O)CCC(NS(=O)(=O)c1ccc(Cl)cc1)C(=O)NCc1ccccc1Cl (centres undefined),1.64% (inactive)
17,CC(C)c1ccc(NC(=S)NC2CC3C=CC2C3)cc1 (centres undefined),-0.07% (inactive)
18,CC(C)c1ccc(NC(=S)NNc2ccc(Cl)c(C(=O)O)c2)cc1,37.3% (active)
19,Cc1cc(C)nc(NC(=S)N2CCN(c3ccc(C(F)(F)F)cn3)CC2)c1,8.35% (inactive)
20,Cc1ccc2c(C)c(C(=O)N(C)CCC3CCCCO3)oc2c1C (centres undefined),2.89% (inactive)
21,COc1cc(/C=C/C(=O)n2cnc3ccccc32)cc(OC)c1OC,-5.44% (inactive)

row,Compound,inhibition
1,O=C1c2ccccc2C(=O)C1C(=O)C1CC1,10.5% (inactive)
2,COC(=O)Cc1cc(=O)oc2c(C)c(O)ccc12,-0.82% (inactive)
3,CCOC(=O)C1(Cc2ccccc2)CCN(Cc2cn(C(C)=O)c3ccccc23)CC1,-1.19% (inactive)
4,CCc1c(C)nc2c(OC)cccc2c1Cl,0.48% (inactive)
5,CCN(CC(=O)NCc1cccs1)C(=O)c1cccc(S(=O)(=O)Nc2ccccc2OC)c1,-5.42% (inactive)
6,Cc1cc(NS(=O)(=O)c2ccc(NC(=O)CSc3nnc(-c4ccc(C(C)(C)C)cc4)n3Cc3ccco3)cc2)nc(C)n1,-7.09% (inactive)
7,O=C(Nc1ccccc1[N+](=O)[O-])C1C(c2ccccc2)=C1c1ccccc1,-0.35% (inactive)
8,CCN(C(=O)Nc1cccc2ccccc12)c1ccccc1,18.5% (inactive)
9,O=Nc1c(O)cc(O)c2ccccc12,55.7% (active)
10,CC(C)CNS(=O)(=O)CC1NCCc2ccccc21 (centres undefined),3.38% (inactive)
11,COc1cccc(CSc2nnc(-c3cccnc3)n2Cc2ccccc2)c1,0.82% (inactive)
12,Nc1[nH]c(C(=O)c2ccccc2)c(-c2ccc(Br)cc2)c1C(=O)NC1CC1,1.95% (inactive)
13,Clc1ccc(-n2c(SC/C=C/c3ccccc3)nnc2-c2ccco2)cc1,-10.5% (inactive)
14,CCCOc1cccc(C(=O)Nc2nnn(CCC)n2)c1,7.16% (inactive)
15,CN1CCN(C(=O)c2cnn(-c3ccccc3)c2NC(=O)c2ccc([N+](=O)[O-])cc2)CC1,-2.86% (inactive)
16,CCCNC(=O)Nc1ccc2c(c1)C(=O)N(C)[C@H]1CC[C@H](CC(=O)NCC3CCCCC3)O[C@@H]1CO2,12.2% (inactive)
17,COCCNC(=S)Nc1cc(S(=O)(=O)N2CCOCC2)ccc1N1CCCCC1,1.6% (inactive)
18,O=S(=O)(/N=C(/Nc1ccccc1)c1ccccc1)c1cccs1,1.09% (inactive)
19,COC(=O)c1c(-c2ccc(OC)cc2)c2c(c3c4cc(OC)ccc4n(S(=O)(=O)c4ccc(F)cc4)c13)C(=O)N(C)C2,-0.06% (inactive)
20,Cc1cc2nc(-c3ccco3)c(Cc3cccc(F)c3)n2c(C)c1Br,10.5% (inactive)
21,CCC(C)Cn1c(O)cc2nn(-c3nc4ccccc4s3)c(=O)c-2c1C (centres undefined),44.6% (active)

row,Compound,inhibition
1,COc1cc(/C(=C/c2ccccc2)c2ccccc2)c2c(c1)oc1ccccc12,-1.7% (inactive)
2,Nc1[nH]c(C(=O)c2ccccc2)c(-c2ccc(Cl)cc2Cl)c1C(=O)c1ccccc1,-1.34% (inactive)
3,COc1ccc(C#CCNCc2ccc(OC)cc2OC)cc1,-4.3% (inactive)
4,COc1ccccc1-c1sc2ccccc2c1-c1ccc(Br)nc1,-9.92% (inactive)
5,COC(=O)c1[nH]c2ccc(Br)cc2c1NC(=O)Oc1ccccc1,-1.15% (inactive)
6,COC(=O)[C@]12C[C@H](CC(=O)NCc3cccc4ccccc34)C(=O)N(CCc3ccc(OC)c(OC)c3)C1=C[C@H](C1CCCC1)O[C@@H]2C,-10.3% (inactive)
7,O=C(COc1ccc(-c2ccccc2)cc1)NN=C1CCCC1,0.58% (inactive)
8,COCCCNC(NC(=O)c1ccc(C)cc1)C(Cl)(Cl)Cl (centres undefined),-5.04% (inactive)
9,CCC[C@H]1C(=O)CC[C@@]23CCCN2C(=O)CCC[C@@H]13,-0.16% (inactive)
10,CCOC(=O)C1=C(C)NC(SC)=NC1c1ccccc1 (centres undefined),4.01% (inactive)
11,CN(C)c1ccc(C(CC(=O)O)C(=O)O)cc1 (centres undefined),24.1% (inactive)
12,COC(=O)C[C@@H]1CC[C@@H]2[C@@H](COc3ccc(NC(=O)Nc4ccc(F)c(F)c4)cc3C(=O)N2C)O1,4.06% (inactive)
13,CCN1C(=O)/C(=C2/Sc3ccccc3N2CCCS(=O)(=O)O)SC1=S,9.75% (inactive) and 31.2% (active)
14,C/C(=N\NC(=O)CNC(=O)C(c1ccccc1)c1ccccc1)c1ccc(C)cc1,0.45% (inactive)
15,CC(=O)C1=C(C)NC(=O)NC1c1cc(Br)ccc1OCC#N (centres undefined),4.75% (inactive)
16,COc1ccc(C)cc1NC(=O)c1[nH]c(C)c(C(C)=O)c1C,-2.22% (inactive)
17,O=[N+]([O-])/C=C/c1ccc2c(ccn2Cc2ccccc2)c1,-15% (inactive)
18,CCCCCCN1CCS(=O)(=O)N(Cc2ccc(C(F)(F)F)cc2)C(C(=O)OC)C1 (centres undefined),-4.07% (inactive)
19,CCc1ccc(-c2nn(-c3ccccc3C)cc2C(=O)N2CCN(C3CCS(=O)(=O)C3)CC2)cc1 (centres undefined),5.26% (inactive)
20,c1ccc2sc(NN=C3CCCC3)nc2c1,37.2% (active)
21,CN1C(=O)C2CC(O)C(SC3CC4C(=O)N(C)C(=O)C4CC3O)CC2C1=O (centres undefined),4.09% (inactive)

row,Compound,inhibition
1,COCCCNC(=O)C[C@H]1C[C@@]2(C(=O)OC)C(=C[C@H](C(C)(C)C)O[C@@H]2C)N(Cc2ccc3c(c2)OCO3)C1=O,1.21% (inactive)
2,Cc1ccc(S(=O)(=O)N2CCC(C(=O)N[C@@H](C)C(=O)NCc3ccco3)CC2)cc1,-2.84% (inactive)
3,Cc1cc(C)c2nc3nc(C)cc(C)c3c(N)c2c1,-1.05% (inactive)
4,CN(C)c1ccc(N/C=C/C(=O)C(F)(F)F)cc1,49.4% (active)
5,Brc1c(CSc2nncc3ccccc23)nc2ccccn12,-3.21% (inactive)
6,Cc1oc2cc([N+](=O)[O-])c(O)c([N+](=O)[O-])c2c1C(=O)c1ccc(Br)cc1,8.71% (inactive)
7,O=C(O)c1ccc(N/N=C/c2cn(-c3ccccc3)nc2-c2cccs2)cc1,34.6% (active)
8,Nc1ncnc2c1ncn2[C@@H]1O[C@H](CNS(=O)(=O)c2ccc(-c3ccno3)s2)[C@@H](O)[C@H]1O,-3.46% (inactive)
9,CCOc1c(Br)cc(/C=C2\C(=O)N(CCC#N)N=C2C)cc1OC,-10.7% (inactive)
10,COc1cccc2c1C(=O)c1c(O)c3c(c(O)c1C2=O)CC(O)(C(C)=NNC(=O)c1ccc(Cl)c(Cl)c1)CC3OC1CC(N)C(O)C(C)O1 (centres undefined),67.4% (active)
11,O=C(O)c1ccc2c(c1)C(=O)N(c1ccc(/C=C/C(=O)c3ccccc3)cc1)C2=O,39.1% (active)
12,COc1cc(/C=C2/C(=O)NN(c3cccc(Cl)c3)C2=O)cc(Br)c1O,38.5% (active)
13,O=C1[C@@H](c2ccccc2)[C@@H](c2ccccc2)N1c1ccccc1,-3.86% (inactive)
14,C/C(=N\NC(=O)c1ccc(C)cc1)C1C(=O)c2ccccc2C1=O,32.6% (active)
15,CC1(C)CC(=O)C(C2c3ccccc3S(=O)(=O)c3ccccc32)C(=O)C1,0.77% (inactive)
16,Cc1ccc(S(=O)(=O)N(C)C)cc1NC(=O)COC(=O)C1COc2ccccc2O1 (centres undefined),-2.17% (inactive)
17,Cc1nccc(-c2ccc(-n3c(C)ccc3C)cc2)n1,-7.18% (inactive)
18,COc1ccccc1Cc1c(-c2ccc(Cl)cc2)nc2ccc(Cl)cn12,-4.24% (inactive)
19,COCCNC(=O)Nc1ccc2nc(-c3ccco3)c(-c3ccco3)nc2c1,50.8% (active)
20,OCCNc1nc(Nc2ccc(Cl)c(Cl)c2)nc2ccccc12,39.5% (active)
21,COC(=O)C1=C(C(=O)OC)C2C=C(C(C)C)C1C(=O)C2(C)O (centres undefined),-1.36% (inactive)
